# Measured values published in PubChem BioAssay.
# Activity calls are given as the source filed them.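 How the source made its calls, unless noted: active means GFP response above 150% of the DMSO level; inconclusive means fewer than 70 events counted for a yeast strain; inactive means the rest.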
# Experiments:
# [1] = hit retest on RPL19A-GFP reporter strain – cell-based, S. cerevisiae, flow cytometry, cherry picks, mother/daughter gates, confirmation (AID 2270;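 active means GFP response below 50% of the DMSO control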); details: 3 h, at 10 µM, stronger effect = lower value, 100 = same GFP as DMSO wells
# [2] = yeast TOR pathway reporter LAP4-GFP change – cell-based, cherry picks, flow cytometry, mother/daughter gates, confirmation (AID 2271;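 active means GFP response above 150% of the DMSO control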;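 further: ratio of sample to DMSO plate mean so 100% equals DMSO level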); details: S. cerevisiae LAP4-GFP strain, 3 h, at 10 µM, stronger effect = higher value, 100 means same as DMSO control
# How it was run: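 Measured by: GFP by flow cytometry. Test system: GFP-fusion yeast strain. Input: yeast cells seeded at OD600 of 0.2. Timing: 30 °C, 3 h compound incubation, rotating. Buffer or medium: synthetic complete medium for yeast. Benchmarks: DMSO-only negative wells, rapamycin 400 ng/mL positive wells. Compound: 10 µM single dose.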
# [3] = TOR pathway reporter MEP2-GFP, retest of hits – S. cerevisiae, flow cytometry GFP, cherry picks, confirmation (AID 2272;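 active means GFP response above 150% of the DMSO control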;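 further: ratio of well signal to plate DMSO mean so 100% equals DMSO level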); details: S. cerevisiae MEP2-GFP strain, 3 h, at 10 µM, stronger effect = higher value
# [4] = yeast AGP1-GFP fluorescence change, single-dose – cell-based, flow cytometry, S. cerevisiae, cherry picks, confirmation (AID 2273);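 further: median GFP channel fluorescence over the whole cell population gate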; details: S. cerevisiae AGP1-GFP strain, 3 h, at 10 µM
# [5] = TOR pathway CIT2 reporter hit retest – S. cerevisiae, GFP fusion, cherry picks, mother/daughter gates, confirmation (AID 2274); details: S. cerevisiae CIT2-GFP strain, flow cytometry, 3 h, at 10 µM, stronger effect = higher value
# [6] = measured here: daughter cell gate
# [7] = measured here: mother cell gate
# [8] = measured here: daughter cell gate response
# [9] = measured here: mother cell gate response
Compound,GFP response vs DMSO [1],"GFP response vs DMSO [1, 6] [%]","GFP response vs DMSO [1, 7] [%]",GFP response relative to DMSO [2],"GFP response relative to DMSO [2, 8] [%]","GFP response relative to DMSO [2, 9] [%]",GFP response vs DMSO [3],"GFP response, % of DMSO [4]","GFP response, % of DMSO [5]","GFP response, % of DMSO [5, 6] [%]","GFP response, % of DMSO [5, 7] [%]"
COc1ccc(-c2cc(C(F)(F)F)nc(S(C)(=O)=O)n2)cc1,102% (inactive),104,96.1,136% (inactive),134,133,130% (inactive),116% (inactive),95.2% (inactive),98.1,86.9
Cc1ccc(C(=O)O/N=C(\N)Cc2cccs2)c(Cl)c1,104% (inactive),102,99.3,125% (inactive),114,123,105% (inactive),70.7% (inactive),129% (inactive),117,129
O=C1c2cccc3c(N4CCCCC4)ccc(c23)C(=O)N1CCO,100% (inactive),94.9,94.9,99.5% (inactive),99.1,98.4,105% (inactive),103% (inactive),103% (inactive),101,96.8
Cc1cccc(CS(=O)(=O)c2ncc(Cl)c(C(=O)NCc3ccccc3)n2)c1,99% (inactive),96.4,99.1,108% (inactive),108,108,100% (inactive),102% (inactive),95.2% (inactive),91.5,95.5
Cc1cccc(NC(=O)c2nc(S(=O)(=O)Cc3ccccc3)ncc2Cl)c1,93.1% (inactive),92.7,91.4,136% (inactive),128,137,108% (inactive),116% (inactive),93.1% (inactive),88.7,90.4
Cc1ccc(C(=O)c2nocc2C(=O)c2cccs2)cc1,98.7% (inactive),93.6,99.8,123% (inactive),111,128,95.4% (inactive),89.9% (inactive),80.6% (inactive),79.7,80.5
Cc1cccc(/C=C/c2onc(C)c2[N+](=O)[O-])n1,99.9% (inactive),99.5,96.6,146% (inactive),137,147,100% (inactive),94.3% (inactive),87.4% (inactive),91.5,82.6
CS(=O)(=O)c1nc(-c2cccs2)cc(C(F)(F)F)n1,93% (inactive),95.2,88.6,176% (active),164,180,143% (inactive),118% (inactive),94.4% (inactive),99.2,89.5
COC(=O)Cn1nc(-c2ccccc2)c2ccccc21,92% (inactive),88.5,92.9,106% (inactive),101,106,109% (inactive),97.3% (inactive),102% (inactive),101,98.1
COc1ccc(CNC(=O)c2c(O)c3ccccc3n(C)c2=O)cc1OC,96.9% (inactive),97.8,96.7,90.6% (inactive),92.9,91.3,110% (inactive),99.1% (inactive),103% (inactive),105,103
COc1cccc(CC(=O)OC(C)C(=O)Nc2ncc(Cl)cc2Cl)c1 (stereo not drawn),101% (inactive),99.8,101,96.2% (inactive),97.2,97.2,102% (inactive),91.1% (inactive),97.8% (inactive),98.1,95.5
COc1ccc(CN2CN(C(C)C)CSC2=S)cc1,98.8% (inactive),96.7,92.1,112% (inactive),106,107,146% (inactive),107% (inactive),80.8% (inactive),80.1,75.1
Cc1cc(NCCN2CCOCC2)n2nc(C)c(-c3ccc(Cl)cc3)c2n1,97.1% (inactive),97,95.8,106% (inactive),101,109,108% (inactive),98.4% (inactive),100% (inactive),99.3,99.3
CCOc1ccc(NC2=C(Cl)C(=O)N(Cc3ccccc3)C2=O)cc1,98.2% (inactive),98.3,100,102% (inactive),96.5,102,99.5% (inactive),95.8% (inactive),96.4% (inactive),98.3,94.5
COCCCNC(=O)c1ccc2c3c(onc13)-c1ccccc1C2=O,96.3% (inactive),102,92.9,132% (inactive),126,137,102% (inactive),83.6% (inactive),96.5% (inactive),103,90.2
CC(OC(=O)CSc1ccc([N+](=O)[O-])cc1)C(=O)NCc1ccccc1 (stereo not drawn),101% (inactive),101,101,99.8% (inactive),102,100,100% (inactive),98% (inactive),97.8% (inactive),96.5,96.6
CCOC(=O)c1cc(S(=O)(=O)N2CCN(C(=O)OCC)CC2)cn1C,101% (inactive),99,101,105% (inactive),100,107,107% (inactive),95.7% (inactive),100% (inactive),99.7,102

Compound,GFP response vs DMSO [1],"GFP response vs DMSO [1, 6] [%]","GFP response vs DMSO [1, 7] [%]",GFP response relative to DMSO [2],"GFP response relative to DMSO [2, 8] [%]","GFP response relative to DMSO [2, 9] [%]",GFP response vs DMSO [3],"GFP response, % of DMSO [4]","GFP response, % of DMSO [5]","GFP response, % of DMSO [5, 6] [%]","GFP response, % of DMSO [5, 7] [%]"
COc1ccc(C2CC(c3ccccc3)=NN2S(=O)(=O)c2ccc(C)cc2)c(OC)c1 (stereo not drawn),102% (inactive),98.8,100,102% (inactive),99.1,104,103% (inactive),101% (inactive),102% (inactive),99.2,99.3
CCCc1[nH]nc2c1C1(C(=O)N(CC)c3ccccc31)C(C#N)=C(N)O2 (stereo not drawn),96.6% (inactive),95.9,96.9,96.7% (inactive),97.6,94,98.3% (inactive),98.5% (inactive),101% (inactive),99.1,101
Cc1ccc(N2CC(C(=O)OCc3nnc(-c4ccccc4)o3)CC2=O)cc1 (stereo not drawn),100% (inactive),102,101,102% (inactive),104,101,106% (inactive),96.2% (inactive),104% (inactive),104,103
Cc1cc(O)c(C(=O)/C=C/c2ccccc2)c(=O)o1,97.6% (inactive),101,96.1,144% (inactive),139,148,100% (inactive),97% (inactive),96.5% (inactive),99.7,95.5
COc1ccc(-c2cc(C(F)(F)F)nc(N3CCOCC3)n2)cc1OC,100% (inactive),100,98.4,101% (inactive),101,102,126% (inactive),99.5% (inactive),110% (inactive),114,109
CCOc1ccc(-c2noc(-c3cccnc3)n2)cc1OC,97.2% (inactive),97.1,96.4,99.2% (inactive),99.2,98.3,100% (inactive),95.6% (inactive),104% (inactive),103,98.5
O=C(Nc1nc(-c2ccc(F)cc2)cs1)c1cnccn1,97.8% (inactive),98.3,98.1,101% (inactive),97.9,101,110% (inactive),96.2% (inactive),105% (inactive),98.3,104
CC(=O)Nc1ccc(NC(=O)c2oc3cc(C)c(C)cc3c2C)cc1,99% (inactive),96.4,99.4,99.2% (inactive),99.2,98.3,102% (inactive),102% (inactive),101% (inactive),99.1,98.5
Cc1ccc(C(=O)Oc2oc(-c3ccccc3)nc2C=Nc2ccc(N(C)C)cc2)cc1,98.2% (inactive),99.4,98.8,94.9% (inactive),98.2,93,105% (inactive),101% (inactive),113% (inactive),114,114
Cc1cc(NCCCN2CCOCC2)n2nc(C)c(-c3ccc(F)cc3)c2n1,95.3% (inactive),95.9,95.6,104% (inactive),97.5,105,103% (inactive),101% (inactive),97.2% (inactive),95.8,99.3
Cc1cc(C)c(OCC(=O)Nc2nc(-c3ccccn3)cs2)c(C)c1,98.6% (inactive),98.3,98.8,121% (inactive),115,126,103% (inactive),95.8% (inactive),92.2% (inactive),95.2,88.8
O=C(Nc1nc(-c2ccccn2)cs1)c1cc2ccccc2o1,97.4% (inactive),96.7,83.7,285% (active),163,215,129% (inactive),120% (inactive),124% (inactive),104,91
CCCc1[nH]nc2c1C(c1cc(OC)ccc1F)C(C#N)=C(N)O2 (stereo not drawn),98% (inactive),99.3,97.7,101% (inactive),101,100,96.8% (inactive),101% (inactive),105% (inactive),103,104
CCCc1[nH]nc2c1C(c1ccc(OC)c(CSC3=NCCS3)c1)C(C#N)=C(N)O2 (stereo not drawn),96.8% (inactive),97.3,97.6,109% (inactive),109,107,97.5% (inactive),105% (inactive),95% (inactive),94.6,94.5
O=C(NC(=S)NNC(=O)[C@H]1C[C@@H]1c1ccccc1)c1cccc(F)c1,111% (inactive),115,110,150% (active),144,147,135% (inactive),109% (inactive),137% (inactive),141,127
CCSC1=NCCN1S(=O)(=O)c1ccc(F)cc1,98.8% (inactive),97.6,99,105% (inactive),101,106,103% (inactive),101% (inactive),93.4% (inactive),93.7,92.8
